Assay results reported in ChEMBL document CHEMBL1150802, “Ampicillin-resistant non-beta-lactamase-producing Haemophilus influenzae in Spain: recent emergence of clonal isolates with increased resistance to cefotaxime and cefixime” (2007).
≈ marks a conversion by molar mass, not a printed value.

Legend:
Type in all cases: functional
Haemophilus influenzae [1] = assay: Antibacterial activity against beta-lactamase nonproducing ampicillin resistant Haemophilus influenzae group IIc isolates with acrR baseC insertion mutation by broth microdilution method
Haemophilus influenzae [2] = assay: (§1) Antibacterial activity against beta-lactamase nonproducing ampicillin resistant Haemophilus influenzae group IIa isolates with acrR aminoacid substitution mutation by broth microdilution method
Haemophilus influenzae [3] = assay: Antibacterial activity against beta-lactamase nonproducing ampicillin resistant Haemophilus influenzae isolate assessed as percent susceptible isolates by broth microdilution method
Procedure, shortened: (§2)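 Clinical isolates were tested by broth microdilution in Haemophilus test medium following CLSI guidelines, with H. influenzae ATCC 49247 as the QC strain. β-Lactamase was detected by chromogenic nitrocefin test. ftsI was PCR-amplified and sequenced across nt 936–1640 (aa 327–540). Classes: BLNAS (no mechanism), BLNAR (ftsI substitutions), BLPAR (β-lactamase only), BLPACR (both). Agents tested were amoxicillin, amoxicillin-clavulanate (2:1), cefaclor, cefuroxime, cefotaxime and cefixime.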

Haemophilus influenzae [4] = assay: Antibacterial activity against Haemophilus influenzae group IIb isolates with ftsI gene mutation by broth microdilution method; procedure, shortened: as §2
Haemophilus influenzae [5] = assay: as §1; remark: listed apart in the source
Haemophilus influenzae [6] = assay: Antibacterial activity against beta-lactamase nonproducing ampicillin resistant Haemophilus influenzae group IIc isolates with acrR aminoacid substitution mutation by broth microdilution method
Haemophilus influenzae [7] = assay: Antibacterial activity against beta-lactamase nonproducing ampicillin resistant Haemophilus influenzae group I isolates with acrR ATT deletion behind nucleotide 170 by broth microdilution method
Haemophilus influenzae [8] = assay: Antibacterial activity against beta-lactamase nonproducing ampicillin susceptible Haemophilus influenzae isolate assessed as percent susceptible isolates by broth microdilution method
Procedure, shortened: (§3)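 Broth microdilution in Haemophilus test medium per CLSI guidelines on clinical isolates, with H. influenzae ATCC 49247 as quality-control strain; β-lactamase production detected by nitrocefin chromogenic cephalosporin test; isolates classed by β-lactamase status and ftsI (PBP 3) sequencing of amino acids 327 to 540. Agents tested: amoxicillin, amoxicillin-clavulanic acid (2:1), cefaclor, cefuroxime, cefotaxime, cefixime.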

Haemophilus influenzae [9] = assay: Antibacterial activity against beta-lactamase producing amoxicillin-clavulanic acid-resistant Haemophilus influenzae isolate assessed as percent resistant isolates by broth microdilution method; procedure, shortened: as §2
Haemophilus influenzae [10] = assay: Antibacterial activity against beta-lactamase producing amoxicillin-clavulanic acid-resistant Haemophilus influenzae isolate by broth microdilution method; procedure, shortened: as §2
Haemophilus influenzae [11] = assay: Antibacterial activity against Haemophilus influenzae group I isolates with ftsI gene mutation by broth microdilution method; procedure, shortened: as §2
Haemophilus influenzae [12] = assay: Antibacterial activity against beta-lactamase nonproducing ampicillin resistant Haemophilus influenzae group IIc isolates with acrR base A insertion behind nucleotide 361 by broth microdilution method
Haemophilus influenzae [13] = assay: Antibacterial activity against beta-lactamase nonproducing ampicillin resistant Haemophilus influenzae group IIc isolates with acrR mutation by broth microdilution method
Haemophilus influenzae [14] = assay: Antibacterial activity against beta-lactamase nonproducing ampicillin resistant Haemophilus influenzae group IIc isolates with acrR TTA>TGA mutation at 521 position by broth microdilution method
Haemophilus influenzae [15] = assay: Antibacterial activity against beta-lactamase producing amoxicillin-clavulanic acid-resistant Haemophilus influenzae isolate assessed as percent susceptible isolates by broth microdilution method; procedure, shortened: as §3
Haemophilus influenzae [16] = assay: Antibacterial activity against beta-lactamase nonproducing ampicillin resistant Haemophilus influenzae group IIc isolates with acrR TTA>TGA mutation at 425 position by broth microdilution method
Haemophilus influenzae [17] = assay: Antibacterial activity against beta-lactamase positive ampicillin resistant Haemophilus influenzae isolate by broth microdilution method; procedure, shortened: as §2
Haemophilus influenzae [18] = assay: Antibacterial activity against beta-lactamase nonproducing ampicillin resistant Haemophilus influenzae group IIc isolates with acrR base C insertion behind nucleotide 496 by broth microdilution method
Haemophilus influenzae [19] = assay: Antibacterial activity against beta-lactamase nonproducing ampicillin resistant Haemophilus influenzae isolate assessed as percent resistant isolates by broth microdilution method; procedure, shortened: as §2
Haemophilus influenzae [20] = assay: Antibacterial activity against beta-lactamase nonproducing ampicillin resistant Haemophilus influenzae group IIb isolates with acrR mutation by broth microdilution method
Haemophilus influenzae [21] = assay: Antibacterial activity against Haemophilus influenzae group IIa isolates with ftsI gene mutation by broth microdilution method; procedure, shortened: as §2
Haemophilus influenzae [22] = assay: Antibacterial activity against beta-lactamase nonproducing ampicillin resistant Haemophilus influenzae isolate by broth microdilution method; procedure, shortened: as §2
Haemophilus influenzae [23] = assay: Antibacterial activity against beta-lactamase nonproducing ampicillin resistant Haemophilus influenzae group IId isolates with acrR mutation by broth microdilution method
Haemophilus influenzae [24] = assay: Antibacterial activity against Haemophilus influenzae group IId isolates with ftsI gene mutation by broth microdilution method; procedure, shortened: as §2
Haemophilus influenzae [25] = assay: Antibacterial activity against Haemophilus influenzae group IIc isolates with ftsI gene mutation by broth microdilution method; procedure, shortened: as §2
Haemophilus influenzae [26] = assay: Antibacterial activity against beta-lactamase nonproducing ampicillin susceptible Haemophilus influenzae isolate assessed as percent resistant isolates by broth microdilution method; procedure, shortened: as §2
Haemophilus influenzae [27] = assay: Antibacterial activity against beta-lactamase nonproducing ampicillin susceptible Haemophilus influenzae isolate by broth microdilution method; procedure, shortened: as §2
Haemophilus influenzae [28] = assay: Antibacterial activity against beta-lactamase nonproducing ampicillin resistant Haemophilus influenzae group IIb isolates with acrR aminoacid substitution mutation by broth microdilution method
Haemophilus influenzae [29] = assay: Antibacterial activity against Haemophilus influenzae group III-like isolates with ftsI gene mutation by broth microdilution method; procedure, shortened: as §2
Haemophilus influenzae [30] = assay: Antibacterial activity against beta-lactamase positive ampicillin resistant Haemophilus influenzae isolate assessed as percent resistant isolates by broth microdilution method; procedure, shortened: as §2
Haemophilus influenzae [31] = assay: Antibacterial activity against beta-lactamase positive ampicillin resistant Haemophilus influenzae isolate assessed as percent susceptible isolates by broth microdilution method; procedure, shortened: as §2

For `CC1(C)S[C@@H]2[C@H](NC(=O)[C@H](N)c3ccccc3)C(=O)N2[C@H]1C(=O)O` [AMPICILLIN], the MIC (Haemophilus influenzae [1]) was 2 µg/mL (≈ 5.72 µM), the MIC (Haemophilus influenzae [2]) was 1 µg/mL (≈ 2.86 µM) and the Activity (Haemophilus influenzae [3]) was 49.2%. It also gave an MIC50 (Haemophilus influenzae [4]) of 1 µg/mL (≈ 2.86 µM), an MIC90 (Haemophilus influenzae [4]) of 2 µg/mL (≈ 5.72 µM) and an MIC (Haemophilus influenzae [5]) of 4 µg/mL (≈ 11.4 µM). The MIC (Haemophilus influenzae [6]) was 2 µg/mL (≈ 5.72 µM), the MIC (Haemophilus influenzae [7]) was 2 µg/mL (≈ 5.72 µM) and the Activity (Haemophilus influenzae [8]) was 98.4%. It also gave an Activity (Haemophilus influenzae [9]) of 100%, an MIC50 (Haemophilus influenzae [10]) of no less than 32 µg/mL and an MIC90 (Haemophilus influenzae [10]) of no less than 32 µg/mL. It also gave an MIC (Haemophilus influenzae [11]) of 0.5 µg/mL (≈ 1.43 µM), an MIC50 (Haemophilus influenzae [11]) of 0.5 µg/mL (≈ 1.43 µM) and an MIC90 (Haemophilus influenzae [11]) of 2 µg/mL (≈ 5.72 µM). The MIC (Haemophilus influenzae [12]) was 1 µg/mL (≈ 2.86 µM), the MIC (Haemophilus influenzae [13]) was 1 µg/mL (≈ 2.86 µM) and the MIC (Haemophilus influenzae [14]) was 2 µg/mL (≈ 5.72 µM). The Activity (Haemophilus influenzae [15]) was 0%, the MIC (Haemophilus influenzae [16]) was 0.5 µg/mL (≈ 1.43 µM) and the MIC50 (Haemophilus influenzae [17]) was 8 µg/mL (≈ 22.9 µM). For the same compound, the MIC (Haemophilus influenzae [18]) was 0.5 µg/mL (≈ 1.43 µM), the Activity (Haemophilus influenzae [19]) was 50.8% and the MIC (Haemophilus influenzae [20]) was 1 µg/mL (≈ 2.86 µM). It also gave an MIC50 (Haemophilus influenzae [21]) of 2 µg/mL (≈ 5.72 µM), an MIC90 (Haemophilus influenzae [21]) of 4 µg/mL (≈ 11.4 µM) and an MIC50 (Haemophilus influenzae [22]) of 1 µg/mL (≈ 2.86 µM). The MIC90 (Haemophilus influenzae [22]) was 2 µg/mL (≈ 5.72 µM), the MIC (Haemophilus influenzae [23]) was 1 µg/mL (≈ 2.86 µM) and the MIC (Haemophilus influenzae [24]) was 0.5 µg/mL (≈ 1.43 µM). The MIC50 (Haemophilus influenzae [24]) was 0.5 µg/mL (≈ 1.43 µM), the MIC90 (Haemophilus influenzae [24]) was 2 µg/mL (≈ 5.72 µM) and the MIC50 (Haemophilus influenzae [25]) was 2 µg/mL (≈ 5.72 µM). It also gave an MIC90 (Haemophilus influenzae [25]) of 2 µg/mL (≈ 5.72 µM), an Activity (Haemophilus influenzae [26]) of 1.6% and an MIC (Haemophilus influenzae [27]) of no more than 0.25 µg/mL. It also gave an MIC50 (Haemophilus influenzae [27]) of no more than 0.25 µg/mL, an MIC90 (Haemophilus influenzae [27]) of 0.5 µg/mL (≈ 1.43 µM) and an MIC (Haemophilus influenzae [28]) of 2 µg/mL (≈ 5.72 µM). The MIC50 (Haemophilus influenzae [29]) was 1 µg/mL (≈ 2.86 µM), the MIC90 (Haemophilus influenzae [29]) was 2 µg/mL (≈ 5.72 µM) and the Activity (Haemophilus influenzae [30]) was 100%.
`N[C@@H](C(=O)N[C@@H]1C(=O)N2C(C(=O)O)=C(Cl)CS[C@H]12)c1ccccc1` [CEFACLOR ANHYDROUS] gave an Activity (Haemophilus influenzae [31]) of 91.1%, an Activity (Haemophilus influenzae [3]) of 87.9% and an MIC50 (Haemophilus influenzae [4]) of 4 µg/mL (≈ 10.9 µM). For the same compound, the Activity (Haemophilus influenzae [8]) was 100%, the Activity (Haemophilus influenzae [9]) was 24.3% and the MIC50 (Haemophilus influenzae [10]) was 4 µg/mL. For the same compound, the MIC90 (Haemophilus influenzae [10]) was no less than 16 µg/mL, the MIC (Haemophilus influenzae [11]) was 2 µg/mL (≈ 5.44 µM) and the MIC50 (Haemophilus influenzae [11]) was 2 µg/mL (≈ 5.44 µM). The MIC90 (Haemophilus influenzae [11]) was 8 µg/mL (≈ 21.8 µM), the Activity (Haemophilus influenzae [15]) was 75.7% and the MIC50 (Haemophilus influenzae [17]) was 4 µg/mL (≈ 10.9 µM). For the same compound, the MIC90 (Haemophilus influenzae [17]) was 8 µg/mL (≈ 21.8 µM), the Activity (Haemophilus influenzae [19]) was 12.1% and the MIC50 (Haemophilus influenzae [21]) was 8 µg/mL (≈ 21.8 µM). For the same compound, the MIC50 (Haemophilus influenzae [22]) was 4 µg/mL (≈ 10.9 µM), the MIC50 (Haemophilus influenzae [24]) was 2 µg/mL (≈ 5.44 µM) and the MIC90 (Haemophilus influenzae [24]) was 8 µg/mL (≈ 21.8 µM). It also gave an MIC50 (Haemophilus influenzae [25]) of 8 µg/mL (≈ 21.8 µM), an Activity (Haemophilus influenzae [26]) of 0% and an MIC50 (Haemophilus influenzae [27]) of 2 µg/mL (≈ 5.44 µM). It also gave an MIC90 (Haemophilus influenzae [27]) of 4 µg/mL (≈ 10.9 µM), an MIC50 (Haemophilus influenzae [29]) of 4 µg/mL (≈ 10.9 µM) and an Activity (Haemophilus influenzae [30]) of 8.9%.
